Assay results: ChEMBL document CHEMBL5058577, “EUbOPEN Chemogenomics Library 2 (Multiplex)” (2022)

Tested on: HEK-293T
Experiment: Multiplex assay against HEK293T
Format: toxicity, cell-based
Settings: human
Summary of the method: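 Four dyes were applied at seeding to live cells: Hoechst33342, BioTracker Green Microtubule Cytoskeleton Dye, MitoTracker Red and Annexin V Alexa Fluor 680. Imaging after compound addition used a CQ1 microscope at 37°C and 5% CO2. CellPathfinder machine-learning gating then sorted cells into Hoechst high-intensity objects or normal cells, normal cells into healthy, pyknosed or fragmented nuclei, and pyknosed cells into mitotic or apoptotic, with tubulin, mitochondrial-mass and membrane-permeability phenotypes given as per cents of healthy-nucleus cells.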

[1] = 12 h, 1 µM, compound concentration 1 uM, replicate 1
[2] = 12 h, 1 µM, compound concentration 1 uM, replicate 2
[3] = 12 h, 10 µM, compound concentration 10 uM, replicate 1
[4] = 12 h, 10 µM, compound concentration 10 uM, replicate 2
[5] = 24 h, 1 µM, compound concentration 1 uM, replicate 1
[6] = 24 h, 1 µM, compound concentration 1 uM, replicate 2
[7] = 24 h, 10 µM, compound concentration 10 uM, replicate 1
[8] = 24 h, 10 µM, compound concentration 10 uM, replicate 2
[9] = 48 h, 1 µM, compound concentration 1 uM, replicate 1
[10] = 48 h, 1 µM, compound concentration 1 uM, replicate 2
[11] = 48 h, 10 µM, compound concentration 10 uM, replicate 1
[12] = 48 h, 10 µM, compound concentration 10 uM, replicate 2

CN(C)C(=O)Cn1cc(-c2ccc(-c3cncc4ccccc34)cc2)cn1
Population Apoptotic (%) [1]: 52% | Population Fragmented Nuclei (%) [1]: 5% | Population Healthy Nuclei (%) [1]: 81% | Population Hoechst High Intensity Objects (%) [1]: 7% | Population Membrane Permeable-Phenotype (%) [1]: 0% | Population Mitochondria Different-Phenotype (%) [1]: 50% | Population Mitotic Cells (%) [1]: 47% | Population Normal (%) [1]: 92% | Population Pyknosed Nuclei (%) [1]: 12% | Population Tubulin-Different-Phenotype (%) [1]: 35% | Total Cell Count [1]: 411 | Population Apoptotic (%) [2]: 40% | Population Fragmented Nuclei (%) [2]: 4% | Population Healthy Nuclei (%) [2]: 80% | Population Hoechst High Intensity Objects (%) [2]: 2% | Population Mitochondria Different-Phenotype (%) [2]: 58% | Population Mitotic Cells (%) [2]: 59% | Population Normal (%) [2]: 97% | Population Pyknosed Nuclei (%) [2]: 14% | Population Tubulin-Different-Phenotype (%) [2]: 23% | Total Cell Count [2]: 337 | Population Apoptotic (%) [3]: 48% | Population Fragmented Nuclei (%) [3]: 8% | Population Healthy Nuclei (%) [3]: 73% | Population Hoechst High Intensity Objects (%) [3]: 6% | Population Membrane Permeable-Phenotype (%) [3]: 0% | Population Mitochondria Different-Phenotype (%) [3]: 65% | Population Mitotic Cells (%) [3]: 51% | Population Normal (%) [3]: 93% | Population Pyknosed Nuclei (%) [3]: 17% | Population Tubulin-Different-Phenotype (%) [3]: 47% | Total Cell Count [3]: 264 | Population Apoptotic (%) [4]: 69% | Population Healthy Nuclei (%) [4]: 76% | Population Hoechst High Intensity Objects (%) [4]: 19% | Population Mitochondria Different-Phenotype (%) [4]: 69% | Population Mitotic Cells (%) [4]: 30% | Population Normal (%) [4]: 80% | Population Pyknosed Nuclei (%) [4]: 15% | Population Tubulin-Different-Phenotype (%) [4]: 43% | Total Cell Count [4]: 321 | Population Apoptotic (%) [5]: 47% | Population Fragmented Nuclei (%) [5]: 10% | Population Healthy Nuclei (%) [5]: 79% | Population Hoechst High Intensity Objects (%) [5]: 6% | Population Membrane Permeable-Phenotype (%) [5]: 0% | Population Mitochondria Different-Phenotype (%) [5]: 38% | Population Mitotic Cells (%) [5]: 52% | Population Normal (%) [5]: 93% | Population Pyknosed Nuclei (%) [5]: 10% | Population Tubulin-Different-Phenotype (%) [5]: 24% | Total Cell Count [5]: 498 | Population Apoptotic (%) [6]: 40% | Population Fragmented Nuclei (%) [6]: 6% | Population Healthy Nuclei (%) [6]: 82% | Population Hoechst High Intensity Objects (%) [6]: 7% | Population Mitochondria Different-Phenotype (%) [6]: 45% | Population Mitotic Cells (%) [6]: 60% | Population Normal (%) [6]: 92% | Population Tubulin-Different-Phenotype (%) [6]: 23% | Total Cell Count [6]: 355 | Population Apoptotic (%) [7]: 48% | Population Fragmented Nuclei (%) [7]: 9% | Population Healthy Nuclei (%) [7]: 75% | Population Hoechst High Intensity Objects (%) [7]: 6% | Population Membrane Permeable-Phenotype (%) [7]: 0% | Population Mitochondria Different-Phenotype (%) [7]: 65% | Population Mitotic Cells (%) [7]: 51% | Population Normal (%) [7]: 93% | Population Pyknosed Nuclei (%) [7]: 14% | Population Tubulin-Different-Phenotype (%) [7]: 44% | Total Cell Count [7]: 283 | Population Apoptotic (%) [8]: 45% | Population Fragmented Nuclei (%) [8]: 10% | Population Hoechst High Intensity Objects (%) [8]: 14% | Population Mitochondria Different-Phenotype (%) [8]: 53% | Population Mitotic Cells (%) [8]: 54% | Population Normal (%) [8]: 85% | Population Pyknosed Nuclei (%) [8]: 13% | Population Tubulin-Different-Phenotype (%) [8]: 30% | Total Cell Count [8]: 362 | Population Apoptotic (%) [9]: 35% | Population Fragmented Nuclei (%) [9]: 19% | Population Healthy Nuclei (%) [9]: 74% | Population Hoechst High Intensity Objects (%) [9]: 8% | Population Membrane Permeable-Phenotype (%) [9]: 1% | Population Mitochondria Different-Phenotype (%) [9]: 40% | Population Mitotic Cells (%) [9]: 64% | Population Normal (%) [9]: 91% | Population Pyknosed Nuclei (%) [9]: 6% | Population Tubulin-Different-Phenotype (%) [9]: 25% | Total Cell Count [9]: 554 | Population Apoptotic (%) [10]: 60% | Population Fragmented Nuclei (%) [10]: 11% | Population Healthy Nuclei (%) [10]: 82% | Population Hoechst High Intensity Objects (%) [10]: 5% | Population Membrane Permeable-Phenotype (%) [10]: 0% | Population Mitochondria Different-Phenotype (%) [10]: 32% | Population Mitotic Cells (%) [10]: 39% | Population Normal (%) [10]: 94% | Population Pyknosed Nuclei (%) [10]: 5% | Population Tubulin-Different-Phenotype (%) [10]: 17% | Total Cell Count [10]: 430 | Population Apoptotic (%) [11]: 66% | Population Fragmented Nuclei (%) [11]: 23% | Population Healthy Nuclei (%) [11]: 63% | Population Hoechst High Intensity Objects (%) [11]: 11% | Population Membrane Permeable-Phenotype (%) [11]: 0% | Population Mitochondria Different-Phenotype (%) [11]: 56% | Population Mitotic Cells (%) [11]: 33% | Population Normal (%) [11]: 88% | Population Pyknosed Nuclei (%) [11]: 12% | Population Tubulin-Different-Phenotype (%) [11]: 30% | Total Cell Count [11]: 379 | Population Apoptotic (%) [12]: 59% | Population Healthy Nuclei (%) [12]: 70% | Population Hoechst High Intensity Objects (%) [12]: 8% | Population Mitochondria Different-Phenotype (%) [12]: 43% | Population Mitotic Cells (%) [12]: 40% | Population Normal (%) [12]: 91% | Population Pyknosed Nuclei (%) [12]: 6% | Population Tubulin-Different-Phenotype (%) [12]: 23% | Total Cell Count [12]: 429
